Results from article PMC5807869 (ACS Medicinal Chemistry Letters, 2018).
One block for each molecule: values may come before it.

What was measured:
[1] = Metabolic stability in human liver microsomes; assay type: in vitro ADME
[2] = Metabolic stability in human hepatocytes; assay type: in vitro ADME
[3] = Apparent passive permeability, RRCK; assay type: in vitro ADME, Canine
iv/po PK in rat = assay type: in vivo
Method in brief: (§1)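 Each species study used two animals per dose. Clearance is the observed plasma clearance. The same studies also gave steady-state volume of distribution, half-life, oral bioavailability and percent renal clearance.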

PDE5A1 = PDE5A1 (Homo sapiens, UniProt O76074); assay: Phosphodiesterase SPA assay, PDE5A1; assay type: biochemical; details: PDE5/2 selectivity
[4] = test system: broad spectrum BioPrint panel; assay: Broad spectrum BioPrint panel selectivity screening; details: no significant activities
iv/po PK in NHP = assay type: in vivo, Cynomolgus monkeys; details: male, cynomolgus monkey, plasma, 1 mg/kg
Method in brief: as §1

[5] = Predicted human pharmacokinetics; details: predicted from in vitro and in vivo properties

CLint scaled [1]: 16 mL/min/kg
CLint scaled [2]: 18 mL/min/kg
Papp ([3]; dog, MDCK): 23 ×10⁻⁶ cm/s
SMILES: Cc1nn2c(-c3c(C)nn(C)c3-c3ccc(C(F)(F)F)cc3)nc(C)c2c(=O)[nH]1 [Compound 1]
in vivo rat clearance profile (iv/po PK in rat): not show any extra-hepatic clearance pathways

selectivity over other phosphodiesterases (margin) (PDE5A1): ≥ 1000 fold
CLint scaled [1]: < 8 mL/min/kg
CLint scaled [2]: < 0.36 mL/min/kg
decrease of passive permeability relative to 1 ([3]; RRCK Papp, 2 vs 1): 3 fold
IC50 or EC50 in BioPrint panel [4]: > 10 µM
clearance (iv/po PK in NHP): 4 mL/min/kg
predicted human plasma clearance [5]: 2.9 mL/min/kg
predicted human t1/2 [5]: 3.7 h
predicted human volume of distribution [5]: 0.9 L/kg
SMILES: Cc1nn2c(-c3c(C)nn(C)c3-c3ccc(C(F)(F)F)cc3)nc(CO)c2c(=O)[nH]1 [Compound 2, 7-(1,3-dimethyl-5-(4-(trifluoromethyl)phenyl)-1H-pyrazol-4-yl)-5-(hydroxymethyl)-2-methylimidazo[5,1-f][1,2,4]triazin-4(3H)-one]

CLint scaled [1]: < 8 mL/min/kg
SMILES: Cc1nn2c(-c3c(CO)nn(C)c3-c3ccc(C(F)(F)F)cc3)nc(C)c2c(=O)[nH]1 [Compound 5]

CLint scaled [1]: < 9.2 mL/min/kg
SMILES: Cc1nn2c(-c3c(CO)nn(C)c3-c3ccc(C(F)(F)F)cc3)nc(CO)c2c(=O)[nH]1 [Compound 6]
